In brackets after ≈: the same amount, converted by molar mass. Activity calls are given as the source filed them. The calls are words filed in the database; no cut-off is given here.
Experiments:
Streptococcus pneumoniae = experiment: Antimicrobial activity against Streptococcus pneumoniae R6 by broth microdilution method; assay type: functional
Outline: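 MIC by CLSI broth microdilution in Mueller-Hinton broth supplemented with 5% (v/v) lysed horse blood.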

Staphylococcus aureus [1] = experiment: Antimicrobial activity against Staphylococcus aureus SH1000 by broth microdilution method; assay type: functional, organism-based
Outline: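 MIC by broth microdilution in Mueller-Hinton broth following CLSI guidelines.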

Escherichia coli [2] = experiment: Antimicrobial activity against Escherichia coli AB734 by broth microdilution method; assay type: functional, organism-based
Outline: (§1)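 Broth microdilution MIC per CLSI guidelines in Mueller-Hinton broth. E. coli 1411 and AB734 were also tested with added polymyxin B nonapeptide to permeabilise the outer membrane.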

Escherichia coli [3] = experiment: Antimicrobial activity against Escherichia coli 1411 by broth microdilution method; assay type: functional, organism-based; outline: as §1
Staphylococcus aureus [4] = experiment: Inhibition of Staphylococcus aureus MurF using D-Ala-D-Ala/UMtri-L-Lys as substrate assessed as residual activity at 100 uM after 15 mins by Malachite green method
Outline: (§2)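 S. aureus MurF, purified, assayed in 50 mM Hepes pH 8.0 with 20 mM MgCl2 and 0.005% Triton X-114, with D-Ala-D-Ala, UMtri-L-Lys and ATP. Compound was in DMSO (5% v/v final). After 15 min at 37 °C, Biomol reagent was added and A650 was read 5 min later. Duplicates were run. Residual activity was relative to 5% DMSO controls. IC50 was read as 50% residual activity across seven concentrations.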

Escherichia coli [5] = experiment: Inhibition of Escherichia coli MurF using D-Ala-D-Ala/UMtri-mDAP as substrate assessed as residual activity at 100 uM after 15 mins by Malachite green method
Outline: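 Purified E. coli MurF in 50 mM Hepes pH 8.0, 50 mM MgCl2, 0.005% Triton X-114, with D-Ala-D-Ala, UMtri-mDAP and ATP. Compound was added in DMSO (final 5% v/v). Mixtures were incubated 15 min at 37 °C, quenched with Biomol reagent, and absorbance was read at 650 nm after 5 min. Runs were in duplicate. Residual activity was taken versus DMSO-only controls. IC50 came from residual activity at seven concentrations.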

[6] = Inhibition of Streptococcus pneumoniae MurF using D-Ala-D-Ala/UMtri-L-Lys as substrate after 15 mins by Malachite green method
Outline: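 Purified S. pneumoniae MurF in 50 mM Hepes pH 8.0, 50 mM MgCl2, 0.005% Triton X-114, with D-Ala-D-Ala, UMtri-L-Lys and ATP. Compound was added in DMSO (5% v/v final). Reactions ran 15 min at 37 °C, were stopped with Biomol malachite green reagent, and A650 was measured after 5 min. Runs were in duplicate. Residual activity was versus DMSO controls. IC50 was from seven concentrations.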

[7] = Inhibition of Staphylococcus aureus MurF using D-Ala-D-Ala/UMtri-L-Lys as substrate after 15 mins by Malachite green method; outline: as §2

Row | Compound | MIC (Streptococcus pneumoniae) | Activity (Staphylococcus aureus [1]) | Activity (Escherichia coli [2]) | Activity (Escherichia coli [3]) | Activity (Staphylococcus aureus [4]) | Activity (Escherichia coli [5]) | IC50 [6] | IC50 [7]
1 | N#Cc1c(NC(=O)c2cc(S(=O)(=O)N3CCOCC3)c(Cl)cc2Cl)sc2c1CCN(CCC1CCNCC1)C2.O=C(O)C(F)(F)F | > 128 µg/mL | inactive | inactive | inactive | 84% | 93% | 600 nM | 
2 | CC(=O)Oc1ccc(C2CCc3c(sc(NC(=O)c4cc(S(=O)(=O)N5CCOCC5)c(Cl)cc4Cl)c3C#N)C2)cc1 (centres undefined) | > 128 µg/mL | inactive | inactive | inactive | 103% | 91% | 120 nM | 
3 | CC1CCCCN1S(=O)(=O)c1cc(C(=O)Nc2sc3c(c2C#N)CCCC3)c(Cl)cc1Cl (centres undefined) | > 128 µg/mL | inactive | inactive | inactive | 103% | 107% | 3750 nM | 
4 | Cl.N#Cc1c(NC(=O)c2cc(S(=O)(=O)N3CCOCC3)c(Cl)cc2Cl)sc2c1CCNC2 | 128 µg/mL | inactive | inactive | inactive | 81% | 94% | 47000 nM | 
5 | N#Cc1ccc(CN2CCc3c(sc(NC(=O)c4cc(S(=O)(=O)N5CCOCC5)c(Cl)cc4Cl)c3C#N)C2)c(F)c1 | > 128 µg/mL | inactive | inactive | inactive |  | 58% | 1920 nM | 92000 nM
6 | N#Cc1c(NC(=O)c2cc(S(=O)(=O)N3CCOCC3)c(Cl)cc2Cl)sc2c1CCN(C(=O)c1ccccc1)C2 | > 128 µg/mL | inactive | inactive | inactive | 107% | 93% | 27000 nM | 
7 | N#Cc1c(NC(=O)c2cc(S(=O)(=O)N3CCOCC3)c(Cl)cc2Cl)sc2c1CCN(CC1CCCCC1)C2 | > 128 µg/mL | inactive | inactive | inactive | 64% | 63% | 460 nM | 
8 | COc1ccc(C2CCc3c(sc(NC(=O)c4cc(S(=O)(=O)N5CCOCC5)c(Cl)cc4Cl)c3C#N)C2)cc1 (centres undefined) | > 128 µg/mL | inactive | inactive | inactive | 85% | 90% | 170 nM | 
9 | N#Cc1c(NC(=O)c2cc(S(=O)(=O)N3CCCC(C(=O)O)C3)c(Cl)cc2Cl)sc2c1CCCC2 (centres undefined) | > 128 µg/mL | inactive | inactive | inactive | 102% | 100% | 50000 nM | 
10 | N#Cc1c(NC(=O)c2cc(S(=O)(=O)N3CCC(O)CC3)c(Cl)cc2Cl)sc2c1CCCC2 | 64 µg/mL (≈ 124 µM) | inactive | inactive | inactive | 101% | 104% | 10400 nM | 
11 | CC(C)(C)OC(=O)N1CCc2c(sc(NC(=O)c3cc(S(=O)(=O)N4CCOCC4)c(Cl)cc3Cl)c2C#N)C1 | 128 µg/mL (≈ 213 µM) | inactive | inactive | inactive | 78% | 88% | 19000 nM | 
12 | N#Cc1c(NC(=O)c2cc(S(=O)(=O)N3CCOCC3)c(Cl)cc2Cl)sc2c1CCN(Cc1ccc(O)cc1)C2 | > 128 µg/mL | inactive | inactive | inactive | 84% | 68% | 180 nM | 
13 | CC(C)(C)OC(=O)N1CCC(CCN2CCc3c(sc(NC(=O)c4cc(S(=O)(=O)N5CCOCC5)c(Cl)cc4Cl)c3C#N)C2)CC1 |  | inactive | inactive | inactive |  |  |  | 
14 | N#Cc1c(NC(=O)c2cc(S(=O)(=O)N3CCOCC3)c(Cl)cc2Cl)sc2c1CCN(Cc1ccc(O)c(O)c1)C2 | > 128 µg/mL | inactive | inactive | inactive | 64% | 78% | 430 nM | 

— ChEMBL document CHEMBL2406982, “Structure-activity relationships of new cyanothiophene inhibitors of the essential peptidoglycan biosynthesis enzyme MurF” (Eur J Med Chem, 2013)
